Drawing on ChEMBL document CHEMBL1131304, “Epidoxoform: a hydrolytically more stable anthracycline-formaldehyde conjugate toxic to resistant tumor cells” (J Med Chem, 1998), this text covers IC50 and half-life for seven compounds.

What is called half-life is how long it takes for the measured level to halve. A lower half-life goes with fast loss.

In data set [1] the test system is NCI/ADR-RES. Nature of the data set: (§1) Compound was tested for its toxicity against doxorubicin resistant human breast cancer cells (MCF-7/ADR). In kind it is functional, cell-based. The method, boiled down: (§2)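 MCF-7 and MCF-7/ADR cells were grown at 37 °C in 5% CO2 in phenol red-free RPMI 1640 with 10% FBS, 2 mM L-glutamine, 25 mM HEPES and penicillin/streptomycin. MCF-7/ADR medium also held 5 μM doxorubicin. Cells were exposed to drug for 3 h in RPMI 1640/10% FBS/1% DMSO, then stained by crystal violet. IC50 was given as nmolar equiv/L.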

Data set [2] has as its system MCF7. The experiment in a line: Compound was tested for its toxicity against human breast cancer cells(MCF-7). In kind it is functional, cell-based. The method, boiled down:
as §2

Data set [3] in a line: Compound was evaluated for its half life at 25 degree Centigrade.
The nature of data set [4]: Compound was evaluated for its half life at 37 degree Centigrade.
Data set [5] has as its system MCF7. The description is as §1. In kind it is functional, cell-based. The method, boiled down:
as §2

Consider `COc1cccc2c1C(=O)c1c(O)c3c(c(O)c1C2=O)C[C@@](O)(C(C)=O)C[C@@H]3O[C@H]1C[C@H](N)[C@H](O)[C@H](C)O1` [DAUNORUBICIN], for which the IC50 in data set [1] came out at 2000 nM equiv l-1; in data set [2], 60 nM equiv l-1.
The like results for `COc1cccc2c1C(=O)c1c(O)c3c(c(O)c1C2=O)C[C@@](O)(C(=O)CO)C[C@@H]3O[C@H]1C[C@H]2C(OCN3CN2CO[C@H]2[C@@H](C)O[C@@H](O[C@H]4C[C@](O)(C(=O)CO)Cc5c(O)c6c(c(O)c54)C(=O)c4c(OC)cccc4C6=O)C[C@@H]23)[C@H](C)O1` (some centres undefined) [EPIDOXOFORM] were, in that order, 70 nM equiv l-1 and 65 nM equiv l-1.
In the same order, the values of `COc1cccc2c1C(=O)c1c(O)c3c(c(O)c1C2=O)C[C@@](O)(C(=O)CO)C[C@@H]3OC1CC2C(OCN2CN2COC3C(C)OC(O[C@H]4C[C@](O)(C(=O)CO)Cc5c(O)c6c(c(O)c54)C(=O)c4c(OC)cccc4C6=O)CC32)C(C)O1` (some centres undefined) [DOXOFORM] are 1 nM equiv l-1 and 2 nM equiv l-1.
In the same order, the values of `COc1cccc2c1C(=O)c1c(O)c3c(c(O)c1C2=O)C[C@@](O)(C(=O)CO)C[C@@H]3O[C@H]1C[C@H](N)[C@H](O)[C@H](C)O1` [DOXORUBICIN] are 10000 nM equiv l-1 and 300 nM equiv l-1.
Take `COc1cccc2c1C(=O)c1c(O)c3c(c(O)c1C2=O)C[C@@](O)(C(=O)CO)C[C@@H]3O[C@@H]1C[C@@H](N)[C@H](O)[C@@H](C)O1`: the half-life in data set [3] is 35 min; in data set [4], 15 min.
Consider `COc1cccc2c1C(=O)c1c(O)c3c(c(O)c1C2=O)C[C@@](O)(C(=O)CO)C[C@@H]3O[C@H]1C[C@H](N)[C@@H](O)[C@H](C)O1` [EPIRUBICIN], for which the IC50 is recorded as more than 10000 nM equiv l-1 in data set [1] and 200 nM equiv l-1 in data set [2].
On to `COc1cccc2c1C(=O)c1c(O)c3c(c(O)c1C2=O)C[C@@](O)(C(C)=O)C[C@@H]3OC1CC2C(OCN2CN2COC3C(C)OC(O[C@H]4C[C@](O)(C(C)=O)Cc5c(O)c6c(c(O)c54)C(=O)c4c(OC)cccc4C6=O)CC32)C(C)O1` (some centres undefined) [DAUNOFORM], for which the results for the IC50 in data set [5] and in data set [2] were 10 nM equiv l-1 and 8 nM equiv l-1, respectively.
